Active and inactive are the calls of the source. No cut-off for these calls is given here.
What was measured:
Assay type in all cases: functional, organism-based
[1] = test system: Human immunodeficiency virus 1; assay: Antiviral activity against HIV-1 JRFL infected in HEK293T cells coexpressing firefly luciferase gene incubated for 1 hr; details: Human immunodeficiency virus 1, JRFL, HEK-293T
[2] = test system: Human immunodeficiency virus 1; assay: Antiviral activity against HIV-1 CH58TF infected in primary CD4 T cells isolated from PBMC assessed as antibody dependent cellular toxicity (ADCC) by measuring killing of p24+ infected cells at 50 uM FACS-based ADCC assay; details: T cell
Procedure, shortened: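 CH58TF-infected (48 h) primary CD4 T cells from PBMC served as targets in a FACS-based ADCC assay. Plasma from 3 HIV-1-infected individuals at 1:1000, with 50 μM compound or DMSO vehicle. Read-out is killing of p24+ infected cells. Mean ± SEM.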

[3] = test system: Human immunodeficiency virus 1; assay: Antiviral activity against HIV-1 CH58TF infected in primary CD4 T cells isolated from PBMC assessed as antibody dependent cellular toxicity (ADCC) at 50 uM by cell surface staining based assay
Procedure, shortened: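 Primary CD4 T cells from PBMC infected with HIV-1 CH58TF for 48 h, then surface-stained with 1:1000 HIV+ plasma (n = 3) plus 50 μM compound or DMSO vehicle. Bound IgG detected with Alexa Fluor 647 anti-human IgG secondary by flow cytometry. Mean ± SEM.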

[4] = test system: Amphotropic murine leukemia virus; assay: Antiviral activity against A-MLV infected in HEK293T cells coexpressing firefly luciferase gene incubated for 1 hr; details: HEK-293T
[5] = test system: Human immunodeficiency virus 1; assay: Antiviral activity against HIV-1 JRFL assessed as inhibition of viral growth; details: Human immunodeficiency virus 1, JRFL
Procedure, shortened: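 IC50 against JRFL measured in triplicate. Where more than one triplicate experiment was run, the value is the mean IC50 with SEM and N triplicates.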

[6] = test system: Amphotropic murine leukemia virus; assay: Antiviral activity against A-MLV assessed as inhibition of viral growth
Procedure, shortened: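 Control virus pseudotyped with amphotropic MLV Env, tested at concentrations up to 100 μM.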

[7] = test system: Human immunodeficiency virus 1; assay: Antiviral activity against HIV-1 JRFL infected in primary CD4 T cells isolated from PBMC assessed as antibody dependent cellular toxicity (ADCC) at 50 uM by cell surface staining based assay

IC50 [1]	Compound	Activity [2]	Activity [3]	further results
9.2 µM	N=C(N)NC[C@H]1Cc2cc(CN3CC[C@H](O)C3)ccc2[C@@H]1NC(=O)C(=O)Nc1ccc(Cl)c(F)c1	Active	Active	
11.1 µM	N=C(N)NC[C@H]1Cc2cc(CN3CCC[C@@H]3CO)ccc2[C@@H]1NC(=O)C(=O)Nc1ccc(Cl)c(F)c1	Active	Active	
45.1 µM	N=C(N)NC[C@H]1Cc2cc(CN3CCC[C@H]3C(=O)O)ccc2[C@@H]1NC(=O)C(=O)Nc1ccc(Cl)c(F)c1			
32.4 µM	N=C(N)NC[C@H]1Cc2cc(CN3CCC[C@@H]3C(=O)O)ccc2[C@@H]1NC(=O)C(=O)Nc1ccc(Cl)c(F)c1			
13.5 µM	N=C(N)NC[C@H]1Cc2cc(CN3CCC[C@H]3CO)ccc2[C@@H]1NC(=O)C(=O)Nc1ccc(Cl)c(F)c1	Active	Active	
10.2 µM	N=C(N)NC[C@H]1Cc2cc(CN3CC[C@@H](O)C3)ccc2[C@@H]1NC(=O)C(=O)Nc1ccc(Cl)c(F)c1	Active	Active	
10.1 µM	N=C(N)NC[C@H]1Cc2cc(CN3CC[C@H](N)C3)ccc2[C@@H]1NC(=O)C(=O)Nc1ccc(Cl)c(F)c1			
12 µM	N=C(N)NC[C@H]1Cc2cc(CN3CCC[C@H]3C(N)=O)ccc2[C@@H]1NC(=O)C(=O)Nc1ccc(Cl)c(F)c1	Active	Active	

The next lines start with the compound.

Compound	IC50 [1]	Activity [2]	Activity [3]	further results
N=C(N)NC[C@H]1Cc2cc(CN3CCN(c4ccc(F)cc4F)CC3)ccc2[C@@H]1NC(=O)C(=O)Nc1ccc(Cl)c(F)c1	50 µM			
N=C(N)NC[C@H]1Cc2cc(CN3CC[C@@H](N)C3)ccc2[C@@H]1NC(=O)C(=O)Nc1ccc(Cl)c(F)c1	14 µM			
N=C(N)NC[C@H]1Cc2cc(CN3CCCCC3)ccc2[C@@H]1NC(=O)C(=O)Nc1ccc(Cl)c(F)c1	5.5 µM			IC50 [4]: > 100 µM
CNCc1ccc2c(c1)C[C@H](CNC(=N)N)[C@H]2NC(=O)C(=O)Nc1ccc(Cl)c(F)c1				IC50 [5]: 9.6 µM; IC50 [6]: > 100 µM
N=C(N)NC[C@H]1Cc2cc(CN3CCC[C@H](C(=O)O)C3)ccc2[C@@H]1NC(=O)C(=O)Nc1ccc(Cl)c(F)c1	60 µM			
N#CC1CCN(Cc2ccc3c(c2)C[C@H](CNC(=N)N)[C@H]3NC(=O)C(=O)Nc2ccc(Cl)c(F)c2)CC1	60.7 µM			
N=C(N)NC[C@H]1Cc2cc(CN3CCC(C(N)=O)CC3)ccc2[C@@H]1NC(=O)C(=O)Nc1ccc(Cl)c(F)c1	33 µM			
N=C(N)NC[C@H]1Cc2ccccc2[C@@H]1NC(=O)C(=O)Nc1ccc(Cl)c(F)c1				IC50 [5]: 66.8 µM
N=C(N)NC[C@H]1Cc2cc(CN3CCNCC3)ccc2[C@@H]1NC(=O)C(=O)Nc1ccc(Cl)c(F)c1	4 µM	Active	Active	IC50 [4]: > 100 µM
N=C(N)NC[C@H]1Cc2cc(CN3CCCC3)ccc2[C@@H]1NC(=O)C(=O)Nc1ccc(Cl)c(F)c1	4 µM	Active	Active	IC50 [4]: > 100 µM
N=C(N)NC[C@H]1Cc2cc(CN[C@H]3CNC[C@@H]3O)ccc2[C@@H]1NC(=O)C(=O)Nc1ccc(Cl)c(F)c1	7.5 µM	Active	Active	
COC(=O)[C@@H]1C[C@@H](O)CN1Cc1ccc2c(c1)C[C@H](CNC(=N)N)[C@H]2NC(=O)C(=O)Nc1ccc(Cl)c(F)c1	6.4 µM	inactive	Active	Activity [7]: inactive
